# Compound activity from PubChem BioAssay.
# Compounds with a hit are over-represented: about 3.5% of the library has one in this group of screens.
# RGS4 pot – RGS4 potentiators or activators, primary screen, cell-based, HEK293 M3R inducible RGS4, calcium flux. carbachol calcium flux Fluo4; stronger effect = lower value. AID 463111, 2010. B-score at 10 µM. hit rate 0.92% among 310,000;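 active = B-score of the integrated calcium signal more than 4 SD below the library mean, with starting fluorescence not abnormally high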;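 note: negative B-score means reduced calcium response which marks RGS4 activation or potentiation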
#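 Material: M3R-expressing HEK293 line, RGS4 induced by doxycycline | Schedule: Overnight RGS4 induction, 30 min dye load 37 °C, 20 min compound RT | Measured by: Fluo4 fluorescence kinetic imaging of calcium | Read-out: Integrated calcium ratio converted to B score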
# MrgX1 agonist – agonists of human MrgX1 receptor, primary screen, HEK293 cells, Fluo-4 calcium flux; Mas-related G-protein coupled receptor member X1 (Homo sapiens), Q96LB2; Fluo-4 calcium fluorescence, agonist mode; stronger effect = higher value; B-score at 10 µM; hit rate 0.44% among 310,000;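 active = calcium response B-score plate-corrected fluorescence ratio at least 3 library SD, with starting fluorescence B-score inside 5 SD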
# Target sequence (Q96LB2 whole entry, looked up): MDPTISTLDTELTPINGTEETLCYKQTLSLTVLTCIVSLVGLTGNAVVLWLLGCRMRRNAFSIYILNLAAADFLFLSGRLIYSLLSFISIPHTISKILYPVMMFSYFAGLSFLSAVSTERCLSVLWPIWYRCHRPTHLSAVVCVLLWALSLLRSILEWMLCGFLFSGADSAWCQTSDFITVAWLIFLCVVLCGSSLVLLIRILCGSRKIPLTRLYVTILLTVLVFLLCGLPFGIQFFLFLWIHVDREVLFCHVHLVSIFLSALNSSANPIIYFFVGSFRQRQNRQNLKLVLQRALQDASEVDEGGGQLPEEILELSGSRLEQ
#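 Material: MrgX1-expressing HEK293 cells; input: 15,000 cells per well; doses: test compound given as first of three sequential additions; schedule: overnight plating before 1 h dye loading; technique: Fluo-4 NW calcium-flux fluorescence, kinetic read; evaluation: baseline-normalised fluorescence change ratio, B-scored; control set: plate-wise positive and negative controls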
# MrgX1 antag – antagonists of human MrgX1 receptor, primary screen, HEK293 cells, Fluo-4 calcium flux. hit rate 1.3% among 310,000. BAM8-22 antagonism; stronger effect = lower value. Mas-related G-protein coupled receptor member X1 (Homo sapiens), Q96LB2. B-score at 10 µM;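 active = calcium-response B-score plate-corrected more than 3 library SD below zero, starting fluorescence within 5 deviations, no agonist response on first addition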;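 note: peak minus trough fluorescence over baseline after final BAM8-22 challenge near maximal dose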
# MrgX1 PAM – positive allosteric modulators of MrgX1, primary screen, HEK293 cells, Fluo-4 calcium flux | B-score at 10 µM | FDSS; stronger effect = higher value | AID 588675, 2011 | Mas-related G-protein coupled receptor member X1 (Homo sapiens), Q96LB2 | hit rate 0.63% among 310,000;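 active = plate-corrected calcium response at least 3 library SD above typical, normal starting fluorescence, not activating the receptor alone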;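 note: compound read alongside a low EC10 to EC30 dose of BAM8-22 agonist; peak minus trough fluorescence over baseline measured at the second addition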
# RGS4 inh – RGS4 inhibitors, primary screen, cell-based, HEK293 M3R inducible RGS4, calcium flux | hit rate 0.45% among 310,000 | Regulator of G-protein signaling 4 (Homo sapiens), P49798 | Fluo-4 calcium flux; stronger effect = higher value; triggered by carbachol at its EC20 | B-score at 10 µM;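 active = B-score, a plate-corrected calcium signal, over three deviations above library mean, with baseline fluorescence within five deviations of library mean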;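 note: RGS4 expression induced by doxycycline in cells with stable M3 receptor; B-score is computed from the integrated fluorescence ratio over baseline after carbachol; higher B-score means a larger calcium signal and so more RGS4 inhibition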
# Target sequence (P49798 whole entry, looked up): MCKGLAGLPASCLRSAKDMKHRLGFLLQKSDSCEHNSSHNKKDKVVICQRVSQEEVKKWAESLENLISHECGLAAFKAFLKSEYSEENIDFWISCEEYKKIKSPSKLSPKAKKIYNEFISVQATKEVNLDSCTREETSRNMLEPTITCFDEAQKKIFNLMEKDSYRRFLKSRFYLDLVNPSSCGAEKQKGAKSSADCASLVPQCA
# MrgX1 allo conf – MrgX1 positive allosteric modulators, duplicate retest, confirmation, HEK293 cells, Fluo-4 calcium flux. shares compounds with MrgX1 PAM. Fluo-4 calcium fluorescence, FDSS. activation (ratio percentage), % at 10 µM. hit rate 13% among 1,200. AID 602413, 2012;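 active = ratio at least 3 SD above the weak peptide control, stable starting fluorescence, no direct agonism earlier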;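 note: compound followed by low BAM8-22 agonist challenge near EC20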
# HEK293 Ca flux – nonspecific calcium signal in parental HEK293, confirmation, counter-screen for MrgX1 antagonist project, parental HEK293 cells, Fluo-4 calcium flux; shares compounds with MrgX1 antag; Fluo-4 calcium fluorescence, FDSS; fluorescence ratio F(max-min)/F0 at 10 µM; hit rate 2% among 4,000; AID 624111, 2012;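 active = duplicate-averaged calcium fluorescence ratio at least three times the standard deviation of buffer wells, a nonspecific response in parental cells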
# HEK293 Ca counter – calcium response in parental HEK293 cells, primary screen, counter-screen for MrgX1 allosteric activator project, cell-based, Fluo-4 calcium flux, duplicate | fluorescence ratio F(max-min)/F0 at 10 µM | Fluo-4 fluorescence ratio; stronger effect = higher value | hit rate 0.4% among 4,000 | shares compounds with MrgX1 antag;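 active = calcium fluorescence ratio, averaged over duplicates, at least 3 SD of the buffer-well ratio, meaning a nonspecific response in receptor-free cells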;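 note: untransfected parental HEK293 lacking MrgX1 used as counterscreen for MrgX1 allosteric activators; fluorescence change taken during the second addition on a kinetic imager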
# HEK293 Ca cntr2 – calcium response in parental HEK293 cells, primary screen, counter-screen for MrgX1 agonist project, cell-based, Fluo-4 calcium flux, duplicate, agonist mode. Fluo-4 calcium fluorescence (FDSS); stronger effect = higher value. shares compounds with MrgX1 antag. AID 624115, 2012. fluorescence ratio F(max-min)/F0 at 10 µM. hit rate 8.7% among 4,000;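 active = calcium fluorescence ratio at least three times the spread of buffer wells, meaning a non-specific response in parental cells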
# * = called active by the depositor; i = inactive; nt = no result given.
SMILES,RGS4 pot,MrgX1 agonist,MrgX1 antag,MrgX1 PAM,RGS4 inh,MrgX1 allo conf,HEK293 Ca flux,HEK293 Ca counter,HEK293 Ca cntr2
Cc1cccc([C@@H]2[C@@H]3C(=O)N(Cc4ccccc4)C(=O)[C@@H]3[C@]3(CC(C)C)C(=O)N(c4cccc(Br)c4)C(=O)N23)c1,i,i,i,i,i,nt,nt,nt,nt
OCC1(CCOc2ccccc2)CCN(Cc2cn[nH]c2-c2ccc(F)cc2)CC1,i,i,i,10.6*,i,i,i,i,i
O=[N+]([O-])c1cc(-c2nnc(Nc3ccccc3)c3ccccc23)ccc1N1CCOCC1,i,i,i,i,i,nt,nt,nt,nt
Nc1nnnn1/N=C/c1cc(Cl)ccc1O,i,i,i,i,i,nt,nt,nt,nt
Cc1nn(-c2ccccc2)nc1C(=O)Nc1nnc(C(F)(F)F)s1,i,i,i,6.53*,i,i,i,i,67.7*
COc1ccc2[nH]c(=O)c(CN(Cc3cccnc3)Cc3nnnn3CC3CCCO3)cc2c1 (stereo not drawn),i,i,i,26.2*,i,i,i,i,i
Cc1c(NC(=O)C2(c3ccc(Cl)cc3)CCCC2)c(=O)n(-c2ccccc2)n1C,i,i,i,i,i,nt,nt,nt,nt
CC1CCN(C(=O)COc2ccc3ccccc3c2Br)CC1,i,i,i,6.51*,i,i,i,i,i
CCOC(=O)CN1CC23C=CC(O2)C(C(=O)NCc2cccs2)C3C1=O (stereo not drawn),i,i,i,i,i,nt,nt,nt,nt
O=C1CCc2ccccc2N1,i,i,i,i,i,nt,nt,nt,nt
CCCn1c(SC/C(O)=C(\C#N)c2nc3ccccc3[nH]2)n[nH]c1=O,i,i,i,i,i,nt,nt,nt,nt
COc1cc(NC(=O)C2CCCC2)c(OC)cc1Cl,i,i,i,6.59*,i,i,i,i,i
Cc1ccc2nc(NCCCO)nc(-c3ccccc3)c2c1,i,i,i,11*,i,i,i,i,i
Cc1nc(CNS(=O)(=O)c2ccc3c(c2)CCCC3)cs1,i,i,i,i,i,nt,nt,nt,nt
Cc1cccc(C)c1NC(=O)CN(C)C(=O)c1cccc(S(=O)(=O)N2CCN(c3ccc(F)cc3)CC2)c1,i,i,i,9.02*,i,i,i,i,i
O=C(N/N=C/c1ccc(Cl)cc1)c1cc(-c2cccnc2)nc2ccccc12,i,i,i,i,i,nt,nt,nt,nt
Cc1cc(-c2ccccc2)nc(N/N=C/c2ccccc2)n1,i,i,i,i,i,nt,nt,nt,nt
O=C(CSc1nnc(-c2ccc(OC(F)F)cc2)o1)NCc1cccs1,i,i,i,7.48*,i,i,i,i,i
COc1ccccc1N=c1oc2cc(O)ccc2cc1C(N)=O,i,i,i,i,i,nt,nt,nt,nt
CC1CCN(C(=O)COC(=O)CNC(=O)C23CC4CC(CC(C4)C2)C3)CC1,i,i,i,i,i,nt,nt,nt,nt
CCOc1ccc(-n2nnnc2SCC(=O)c2ccccc2)cc1,i,i,i,i,i,nt,nt,nt,nt
Cc1nc2ccc3nc(NC(=O)C4COc5ccccc5O4)sc3c2s1 (stereo not drawn),i,i,i,8.05*,i,7.8%*,i,i,i
